pIC50: −log10 of the molar value. Values joined by “and” are separate entries in the source; they are usually repeats but may differ in a detail not shown here. Identical values can stand only once. Active and inactive are the calls of the source.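 The calls were made as follows: active = lowers KCNQ2 potassium channel current at one or more tested doses and a dose response curve can be fitted; inactive = no current drop at any dose, or no curve.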
Molecular target: Potassium voltage-gated channel subfamily KQT member 2 (Rattus norvegicus) (UniProt O88943)
Assay: KCNQ2 channel current inhibitors, SAR follow-up, orthogonal assay for KCNQ2 inhibitor project, automated electrophysiology, CHO cells (AID 504837)
Settings: automated patch clamp current
How it was run: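 Material: KCNQ2-expressing CHO cells / Doses: concentration series of test compound, several concentrations / Technique: automated amphotericin-perforated patch clamp recording / Replication: quadruplicate per concentration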

Sequence of Potassium voltage-gated channel subfamily KQT member 2 (Rattus norvegicus) (O88943 whole entry, looked up): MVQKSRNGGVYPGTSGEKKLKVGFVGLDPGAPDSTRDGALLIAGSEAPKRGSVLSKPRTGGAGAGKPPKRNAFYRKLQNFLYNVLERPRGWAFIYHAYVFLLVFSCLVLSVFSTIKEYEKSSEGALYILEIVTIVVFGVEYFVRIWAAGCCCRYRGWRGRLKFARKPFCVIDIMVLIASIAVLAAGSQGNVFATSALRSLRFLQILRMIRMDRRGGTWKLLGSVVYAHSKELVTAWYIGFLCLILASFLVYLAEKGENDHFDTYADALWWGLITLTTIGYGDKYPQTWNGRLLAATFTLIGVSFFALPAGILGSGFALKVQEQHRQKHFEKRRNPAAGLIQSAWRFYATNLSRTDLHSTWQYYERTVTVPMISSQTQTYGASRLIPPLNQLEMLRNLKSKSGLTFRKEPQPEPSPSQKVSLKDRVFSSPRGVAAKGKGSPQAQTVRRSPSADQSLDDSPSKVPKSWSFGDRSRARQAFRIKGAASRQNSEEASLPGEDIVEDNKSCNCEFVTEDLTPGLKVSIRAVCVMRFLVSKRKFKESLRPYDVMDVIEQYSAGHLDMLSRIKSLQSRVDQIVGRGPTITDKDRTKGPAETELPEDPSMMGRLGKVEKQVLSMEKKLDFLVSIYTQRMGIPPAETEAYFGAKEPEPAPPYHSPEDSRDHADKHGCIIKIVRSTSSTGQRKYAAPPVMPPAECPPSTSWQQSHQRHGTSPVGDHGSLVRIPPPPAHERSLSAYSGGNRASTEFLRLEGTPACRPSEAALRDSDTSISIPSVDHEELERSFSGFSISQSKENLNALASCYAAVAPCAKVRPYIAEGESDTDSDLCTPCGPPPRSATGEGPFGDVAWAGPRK

pIC50	SMILES
5.07	O=C(NC[C@H](c1cccs1)N1CCOCC1)C12CC3CC(CC(C3)C1)C2
5.49	O=C(NCC(c1cccs1)N1CCOCC1)C1COc2ccc(Cl)cc2C1 (configuration not stated)
5.05	Cc1ccc(OCCC(=O)NCC(c2cccs2)N2CCOCC2)cc1 (configuration not stated)
5.76	O=C(CC1CCCCC1)NCC(c1cccs1)N1CCOCC1 (configuration not stated)
6.04 and 6.36	O=C(NCC(c1cccs1)N1CCOCC1)C12CC3CC(CC(C3)C1)C2 (configuration not stated)

The remaining lines, values behind:

SMILES	pIC50
CC1(C(=O)NCC(c2cccs2)N2CCOCC2)CC1(Cl)Cl (configuration not stated)	5.02
O=C(NC[C@@H](c1cccs1)N1CCOCC1)C12CC3CC(CC(C3)C1)C2	6.85
O=C(NCC(c1ccco1)N1CCOCC1)C(c1ccccc1)c1ccccc1 (configuration not stated)	5.92
O=C(NCC(c1cccs1)N1CCOCC1)C1CCCCC1 (configuration not stated)	5.53
CC1Oc2ccccc2OC1C(=O)NCC(c1cccs1)N1CCOCC1 (configuration not stated)	5.08

Same assay, conditions: automated patch clamp current, at 30 µM (top of the series)

current change, negative = inhibition	SMILES
inactive	O=C(NCC(c1ccco1)N1CCOCC1)C1CC1 (configuration not stated)
inactive	CCCCC1CCC(C(=O)NCC(c2ccco2)N2CCOCC2)CC1 (configuration not stated)
inactive	Cc1ccc(OCC(=O)NCC(c2cccs2)N2CCOCC2)cc1 (configuration not stated)
inactive	Cc1ccc(OCCC(=O)NCC(c2cccs2)N2CCOCC2)cc1 (configuration not stated)
inactive	CC(C)(C)C1CCC(C(=O)NCC(c2cccs2)N2CCOCC2)CC1 (configuration not stated)
inactive	CN1CCN(C(CNC(=O)CC(C)(C)C)c2cccs2)CC1 (configuration not stated)
inactive	O=C(NCC(c1ccco1)N1CCOCC1)C1CCCCC1 (configuration not stated)
inactive	CCC(CC)C(=O)NCC(c1ccco1)N1CCOCC1 (configuration not stated)

The next lines start with the compound.

SMILES	current change, negative = inhibition
CCCCC1CCC(C(=O)NC[C@@H](c2ccco2)N2CCOCC2)CC1 (some centres not stated)	inactive
Cc1ccc(C(CNC(=O)C2CCC2)N2CCOCC2)o1 (configuration not stated)	inactive
CC(C)C(=O)NCC(c1cccs1)N1CCOCC1 (configuration not stated)	inactive
CN1CCN(C(CNC(=O)C23CC4CC(CC(C4)C2)C3)c2cccs2)CC1 (configuration not stated)	inactive
COc1ccccc1C(=O)NCC(c1cccs1)N1CCOCC1 (configuration not stated)	inactive
CC(C)(C)C(=O)NCC(c1cccs1)N1CCOCC1 (configuration not stated)	inactive
CC(C)CC(=O)NCC(c1cccs1)N1CCOCC1 (configuration not stated)	inactive
CC(C)(C)c1ccc(OCCC(=O)NCC(c2cccs2)N2CCOCC2)cc1 (configuration not stated)	inactive
Cc1ccc(C(CNC(=O)C2(C)CC2(Cl)Cl)N2CCOCC2)o1 (configuration not stated)	inactive
